Bioassay records from PubChem BioAssay.
Most compounds without a hit are left out; they make up all but 2.4% or so of the library.
HNF4A DNA FP: change in binding of human HNF4 alpha to DNA. P41235. HNF4a-FITC DNA binding, fluorescence polarization, 1 h. activity change, % at 10 µM. 0.3% of 360,000 active; in the data active = activity change above about 30%, passing the limit was not always enough
Neddylation inh: blocks human cullin neddylation | P61081+Q13564 | inhibition, % at 25 µM | TR-FRET cullin neddylation, biochemical | 0.58% of 360,000 active; in the data active = inhibition above about 36%
CSN deneddyl inh: CSN deneddylation inhibition; inhibition, % at 12.5 µM; Purified CSN, SCF-Nedd8-OG deneddylation, fluorescence polarization; AID 651999; 0.38% of 360,000 active;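 active = pattern-corrected inhibition above about 35%, with an unprinted fluorescence ratio check between 0.5 and 1.5, limit read from the data, passing the limit was not always enough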;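 also: 0% = enzyme with substrate and 100% = substrate without enzyme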
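Assay system: Purified human Csn5 enzyme expressed in HEK293T cells | Amount: Enzyme 0.24 nM | Measured by: Fluorescence polarization readout | Medium: Tris/NaCl/DTT buffer, pH 7.5 | Compound dosing: One concentration, 12.5 µM, 0.25% DMSO | Times: 90 min incubation of compound, enzyme and substrate at room temperature | Control set: no-enzyme wells high, enzyme-with-substrate wells low | Read-out: % inhibition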
Rpn11 block: Rpn11 (human) deubiquitinase inhibition; O00487; human 26S proteasome, Ub4-pepOG fluorescence polarization; 20S core pre-blocked with epoxomicin; inhibition, % at 20 µM; 0.59% of 360,000 active; AID 588493;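 active = inhibition at 20 µM, scaled to each plate's controls, above about 33%, limit read from the data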
PREPL inh: inhibits the human prolyl oligopeptidase-like enzyme. 0.68% of 320,000 active. recombinant PREPL, fluorescence polarization activity-based probe. inhibition, % at 5.96 µM; in the data active = inhibition above about 43%;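 also: 0% = enzyme with DMSO and 100% = wells lacking enzyme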
Target sequence (Q4J6C6 whole entry, looked up): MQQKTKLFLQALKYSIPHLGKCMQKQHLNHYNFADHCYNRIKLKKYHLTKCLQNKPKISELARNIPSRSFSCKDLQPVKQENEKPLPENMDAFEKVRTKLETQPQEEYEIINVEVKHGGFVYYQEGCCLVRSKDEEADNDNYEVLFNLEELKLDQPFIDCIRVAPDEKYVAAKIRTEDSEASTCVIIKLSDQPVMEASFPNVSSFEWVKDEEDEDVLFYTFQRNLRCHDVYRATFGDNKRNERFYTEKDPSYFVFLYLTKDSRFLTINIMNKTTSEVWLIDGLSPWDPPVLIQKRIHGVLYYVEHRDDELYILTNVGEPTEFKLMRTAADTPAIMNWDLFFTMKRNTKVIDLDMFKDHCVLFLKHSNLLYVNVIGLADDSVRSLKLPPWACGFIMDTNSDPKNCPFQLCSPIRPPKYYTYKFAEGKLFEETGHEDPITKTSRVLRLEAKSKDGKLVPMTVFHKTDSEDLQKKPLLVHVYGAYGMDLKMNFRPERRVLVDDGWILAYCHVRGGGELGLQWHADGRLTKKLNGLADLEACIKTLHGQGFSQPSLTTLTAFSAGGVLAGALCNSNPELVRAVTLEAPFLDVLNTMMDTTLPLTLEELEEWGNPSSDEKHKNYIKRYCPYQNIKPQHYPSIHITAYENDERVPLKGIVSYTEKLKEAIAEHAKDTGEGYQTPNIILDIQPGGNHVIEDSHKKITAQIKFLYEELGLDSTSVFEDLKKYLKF
Tb MetRS inh: Trypanosoma brucei MetRS inhibition | AID 624268 | 0.4% of 360,000 active | inhibition, % at 11.9 µM | purified T. brucei MetRS, ATP depletion, Kinase-Glo luminescence;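 active = inhibition above a per-plate cutoff of the control wells' mean inhibition plus 3 SD, cut at about 5.5% in these data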;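 also: 0% = DMSO wells median and 100% = median of wells with control inhibitor compound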
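Material: parasite MetRS enzyme / Replication: singlicate, one well per compound / Signal: luminescence of leftover ATP / Schedule: 2 h aminoacylation at 25 °C after 15 min preincubation / Medium: HEPES-MgCl2-KCl buffer plus DTT, spermine, BSA, pyrophosphatase / Doses: 11.9 µM single point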
CSN5 deneddyl: Csn5 (human) deneddylation inhibition, single-concentration validation | 62% of 540 active | AID 720654 | Csn5 deneddylation of SCF-Nedd8OG, fluorescence polarization, 90 min | inhibition, % at 16.6 µM | shares compounds with CSN deneddyl inh; in the data active = inhibition above about 50%;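 also: 0% = DMSO with enzyme and 100% = no enzyme wells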
MMP-2 counter: blocks human MMP-2 in a CSN deneddylation counter-screen. shares compounds with CSN deneddyl inh. recombinant MMP-2, FRET substrate fluorescence, 60 min. inhibition, % at 16.6 µM. 33% of 540 active;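 active = corrected plate-normalized z-score of 5 or more, or -5 or less, or inhibition of 15% or more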;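 also: plate controls were DMSO wells with enzyme for no effect and buffer wells lacking MMP-2 for full effect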
Thrombin counter: counter-screen for CSN deneddylation inhibitors: bovine thrombin inhibition; shares compounds with CSN deneddyl inh; bovine thrombin cleavage of Ub4-pepOG, fluorescence polarization; inhibition, % at 16.6 µM; 49% of 540 active; AID 720656;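 active = inhibition at or above a set limit, with a fluorescence interference ratio between 0.5 and a set maximum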
* hit, by the source's call.

Screening O=C1NC(=O)N(Cc2ccc(F)cc2)C(=O)/C1=C\c1ccc([N+](=O)[O-])s1 returned HNF4A DNA FP -9, Neddylation inh -20, CSN deneddyl inh 35*, Rpn11 block 35, PREPL inh 11, Tb MetRS inh 2, CSN5 deneddyl 34, MMP-2 counter 15* and Thrombin counter 0.
`O=C1NC(=O)N(Cc2ccc(F)cc2)C(=O)/C1=C\c1ccc(N2CCCC2)cc1` gave HNF4A DNA FP -2, Neddylation inh 25, CSN deneddyl inh 38*, PREPL inh 5, Tb MetRS inh 0, CSN5 deneddyl 98*, MMP-2 counter 1 and Thrombin counter 6.
For CCCCn1c(=O)c(C=Nc2cccnc2Cl)c(O)n(CCCCl)c1=O the results were HNF4A DNA FP -2, Neddylation inh 3, CSN deneddyl inh 11, Rpn11 block 17, PREPL inh -1 and Tb MetRS inh -1.
For COc1ccc(CN2C(=O)NC(=O)/C(=C/c3ccc([N+](=O)[O-])s3)C2=O)cc1 the results were HNF4A DNA FP 3, Neddylation inh -22, CSN deneddyl inh 42*, Rpn11 block 51*, PREPL inh 18, Tb MetRS inh 0, CSN5 deneddyl 35, MMP-2 counter 12 and Thrombin counter 4.
`CC(=NCCN1CCOCC1)c1c(O)n(Cc2ccccc2)c(=O)[nH]c1=O` gave HNF4A DNA FP 5, Neddylation inh -2, CSN deneddyl inh -4, Rpn11 block 1, PREPL inh 5 and Tb MetRS inh -1.
For CCC(C)n1c(O)c(C(c2ccccn2)c2c(O)n(C(C)CC)c(=S)[nH]c2=O)c(=O)[nH]c1=S (configuration not stated) the results were HNF4A DNA FP 3, Neddylation inh -26, CSN deneddyl inh -2, Rpn11 block 3, PREPL inh -5 and Tb MetRS inh 1.
`COc1ccc(/C=C2/C(=O)N(Cc3ccco3)C(=O)N(C(C)C)C2=O)cc1` gave HNF4A DNA FP 24, Neddylation inh -37, CSN deneddyl inh 99*, Rpn11 block 171*, PREPL inh 3, Tb MetRS inh 0, CSN5 deneddyl 1, MMP-2 counter 11 and Thrombin counter 56*.
For O=C1NC(=O)N(c2cccc(Cl)c2)C(=O)/C1=C\c1ccc(Sc2nc3ccccc3[nH]2)o1 the results were HNF4A DNA FP 16, Neddylation inh -12, CSN deneddyl inh 38*, Rpn11 block 58*, PREPL inh -39, Tb MetRS inh 1, CSN5 deneddyl 8, MMP-2 counter -7 and Thrombin counter 25*.
CC[C@@H](O)C[C@H]1CCC[C@@]2(C[C@@H]3OC(=O)/C=C/[C@@](C)(O)[C@@H](O)[C@H](C)[C@@H](O)[C@H](OC4CCC(N(C)C)C(C)O4)[C@@H](O)[C@](C)(O)CCCCC/C=C/[C@@H]4CC(C)(C)O[C@@]4(O)C[C@H](O2)[C@H]3C)O1 (some centres not stated) was read as HNF4A DNA FP 0, Neddylation inh -5, CSN deneddyl inh -6, Rpn11 block -6 and Tb MetRS inh 0.
For C=CCn1c(O)c(C(CC)=NC(C)c2ccccc2)c(=O)[nH]c1=O (configuration not stated) the results were HNF4A DNA FP 4, Neddylation inh -14, CSN deneddyl inh -10, Rpn11 block 1, PREPL inh 16 and Tb MetRS inh 0.
Screening O=C1NC(=O)N(Cc2ccccc2)C(=O)/C1=C/C=C/c1ccco1 returned HNF4A DNA FP 42*, Neddylation inh 10, CSN deneddyl inh 121*, PREPL inh 2, Tb MetRS inh 0, CSN5 deneddyl 71*, MMP-2 counter 3 and Thrombin counter 22*.
CC(=O)c1cccc(OCC(=O)N2CCN(CC(=O)Nc3cccc(F)c3)CC2)c1 was read as HNF4A DNA FP -2, Neddylation inh 7, CSN deneddyl inh -4, Rpn11 block 4, PREPL inh 1 and Tb MetRS inh -1.
For CCC1(C)OC(c2ccccc2)=C/C(=C/C=C2C(=O)NC(=O)NC2=O)O1 (configuration not stated) the results were HNF4A DNA FP 180, Neddylation inh 1, CSN deneddyl inh 78*, Tb MetRS inh -1, CSN5 deneddyl 139*, MMP-2 counter -16 and Thrombin counter 51*.
